Test results taken from ChEMBL document CHEMBL2440065, “Identification of a novel benzoxazolone derivative as a selective, orally active 18 kDa translocator protein (TSPO) ligand” (J Med Chem, 2013).
≈ marks a conversion by molar mass, not a printed value. Calls of active or inactive are those of the source. The rule behind the calls is not given here.

Tests used:
Mus musculus = test: Neurotoxicity in ddY mouse assessed as motor impairment at 300 mg/kg, po after 1 hr by horizontal rotarod test; assay type: toxicity, organism-based; set-up: dose 300 mg/kg, route oral; settings: in vivo
[1] = Solubility of the compound at pH 6.8; assay type: physicochemical; settings: buffer
How it was run: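 Solubility measured in pH 6.8 buffer containing bile acids; compound tested as free base and as HCl salt.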

[2] = Ratio of drug level in brain to blood in rat at 10 mg/kg, po; assay type: ADME, organism-based; set-up: dose 10 mg/kg, route oral
How it was run: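 Rats dosed orally at 10 mg/kg (HCl salt); brain and blood drug concentrations measured and expressed as brain/blood ratio.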

[3] = Solubility of the compound at pH 2.5 by HPLC analysis; assay type: physicochemical; settings: buffer
How it was run: (§1)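 Compound (1 mg) shaken in 0.4 mL buffered solution at pH 7.4 or pH 2.5, then centrifuged; dissolved compound in the supernatant quantified by HPLC.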

[4] = Displacement of [3H]batrachotoxin from rat brain sodium channel site 2; assay type: tissue-based
[5] = Solubility of the compound at pH 7.4 by HPLC analysis; assay type: physicochemical; settings: buffer; how it was run: as §1
[6] = Metabolic stability in rat liver S9 fraction assessed as compound remaining at 1 uM after 30 mins in presence of NADPH; assay type: ADME, subcellular; settings: read-out: Stability
Translocator protein [7] = biological target: Translocator protein (Rattus norvegicus, UniProt P16257); test: Displacement of [3H]PK11195 from Sprague-Dawley rat kidney TSPO after 1 hr by liquid scintillation counting analysis
[8] = Metabolic stability in human liver S9 fraction assessed as compound remaining at 1 uM after 30 mins; assay type: ADME, subcellular; settings: read-out: Stability
Translocator protein [9] = biological target: Translocator protein (Homo sapiens, UniProt P30536); test: Displacement of [3H]PK11195 from TSPO in human U-87 MG cells after 1 hr by liquid scintillation counting analysis; assay type: cell-based
[10] = biological target: Amine oxidase [flavin-containing] A (Homo sapiens, UniProt P21397); test: Inhibition of human MAO-A at 10 uM
Rattus norvegicus [11] = test: Anxiolytic-like activity in Sprague-Dawley rat vogel conflict model assessed as increase in number of shocks at 1 mg/kg, po after 1 hr; assay type: functional, organism-based; set-up: dose 1 mg/kg
Rattus norvegicus [12] = organism: Rattus norvegicus; test: Displacement of [3H]flumazenil from Sprague-Dawley rat cerebral cortex CBR at 10 uM after 1 hr by liquid scintillation counting analysis; assay type: tissue-based
[13] = biological target: Vasopressin V1b receptor (Homo sapiens) (UniProt P47901); test: Binding affinity to human vasopressin V1B receptor at 10 uM by radioligand binding assay
How it was run: (§2)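 Radioligand binding profiling panel across receptors and transporters linked to CNS, cardiovascular and pulmonary adverse events. Each target was tested once at 10 μM, run in duplicate.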

[14] = biological target: Vasopressin V1a receptor (Homo sapiens) (UniProt P37288); test: Binding affinity to human vasopressin V1A receptor at 10 uM by radioligand binding assay; how it was run: as §2
[15] = biological target: Sodium-dependent noradrenaline transporter (Homo sapiens) (UniProt P23975); test: Binding affinity to human norepinephrine transporter at 10 uM by radioligand binding assay; how it was run: as §2
[16] = biological target: Sodium-dependent dopamine transporter (Homo sapiens) (UniProt Q01959); test: Binding affinity to human dopamine transporter at 10 uM by radioligand binding assay; how it was run: as §2
[17] = biological target: Somatostatin receptor type 2 (Homo sapiens) (UniProt P30874); test: Binding affinity to human somatostatin sst2 receptor at 10 uM by radioligand binding assay; how it was run: as §2
[18] = biological target: Substance-P receptor (Homo sapiens) (UniProt P25103); test: Binding affinity to human tachykinin NK1 receptor at 10 uM by radioligand binding assay; how it was run: as §2
[19] = biological target: Sigma non-opioid intracellular receptor 1 (Homo sapiens) (UniProt Q99720); test: Binding affinity to human sigma1 receptor at 10 uM by radioligand binding assay; how it was run: as §2
[20] = biological target: 5-hydroxytryptamine receptor 6 (Homo sapiens) (UniProt P50406); test: Binding affinity to human serotonin 5HT6 receptor at 10 uM by radioligand binding assay; how it was run: as §2
[21] = biological target: 5-hydroxytryptamine receptor 4 (Cavia porcellus) (UniProt O70528); test: Binding affinity to guinea pig serotonin 5HT4 receptor at 10 uM by radioligand binding assay; how it was run: as §2
[22] = biological target: 5-hydroxytryptamine receptor 2A (Rattus norvegicus) (UniProt P14842); test: Binding affinity to rat non-selective serotonin 5HT2 receptor at 10 uM by radioligand binding assay; how it was run: as §2
[23] = biological target: 5-hydroxytryptamine receptor 3A (Homo sapiens) (UniProt P46098); test: Binding affinity to human serotonin 5HT3 receptor at 10 uM by radioligand binding assay; how it was run: as §2
Mesocricetus auratus = organism: Mesocricetus auratus; test: Binding affinity to syrian hamster ATP-sensitive potassium channel at 10 uM by radioligand binding assay
How it was run: (§3)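 Off-target radioligand binding panel: compound tested in duplicate at a single concentration of 10 μM in each assay. Activity is reported as percent inhibition of radioligand binding.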

[24] = biological target: Mu-type opioid receptor (Homo sapiens) (UniProt P35372); test: Binding affinity to human mu opiate receptor at 10 uM by radioligand binding assay; how it was run: as §2
[25] = biological target: Nociceptin receptor (Homo sapiens) (UniProt P41146); test: Binding affinity to human ORL1 receptor at 10 uM by radioligand binding assay; how it was run: as §2
Homo sapiens = organism: Homo sapiens; test: Binding affinity to human nicotinic acetylcholine receptor at 10 uM by radioligand binding assay; how it was run: as §3
[26] = biological target: Neuropeptide Y receptor type 2 (Homo sapiens) (UniProt P49146); test: Binding affinity to human Neuropeptide Y receptor Y2 at 10 uM by radioligand binding assay; how it was run: as §2
[27] = biological target: Neuropeptide Y receptor type 1 (Homo sapiens) (UniProt P25929); test: Binding affinity to human Neuropeptide Y receptor Y1 at 10 uM by radioligand binding assay; how it was run: as §2
[28] = biological target: Muscarinic acetylcholine receptor M3 (Homo sapiens) (UniProt P20309); test: Binding affinity to human muscarinic M3 receptor at 10 uM by radioligand binding assay; how it was run: as §2
[29] = biological target: Muscarinic acetylcholine receptor M2 (Homo sapiens) (UniProt P08172); test: Binding affinity to human muscarinic M2 receptor at 10 uM by radioligand binding assay; how it was run: as §2
[30] = biological target: Histamine H3 receptor (Homo sapiens) (UniProt Q9Y5N1); test: Binding affinity to human histamine H3 receptor at 10 uM by radioligand binding assay; how it was run: as §2
[31] = biological target: Melanocortin receptor 4 (Homo sapiens) (UniProt P32245); test: Binding affinity to human melanocortin MC4 receptor at 10 uM by radioligand binding assay; how it was run: as §2
Rattus norvegicus [32] = organism: Rattus norvegicus; test: Binding affinity to rat strychnine-sensitive glycine receptor at 10 uM by radioligand binding assay; how it was run: as §3
Rattus norvegicus [33] = organism: Rattus norvegicus; test: Binding affinity to rat kainate receptor at 10 uM by radioligand binding assay; how it was run: as §3
Rattus norvegicus [34] = organism: Rattus norvegicus; test: Binding affinity to rat N-methyl D-aspartate receptor phencyclidine binding site at 10 uM by radioligand binding assay; how it was run: as §3
[35] = biological target: Glucocorticoid receptor (Homo sapiens) (UniProt P04150); test: Binding affinity to human glucocorticoid receptor at 10 uM by radioligand binding assay; how it was run: as §2
[36] = biological target: Galanin receptor type 1 (Homo sapiens) (UniProt P47211); test: Binding affinity to human GAL1 receptor at 10 uM by radioligand binding assay; how it was run: as §2
Rattus norvegicus [37] = organism: Rattus norvegicus; test: Binding affinity to rat non-selective GABAB receptor at 10 uM by radioligand binding assay; how it was run: as §3
Rattus norvegicus [38] = organism: Rattus norvegicus; test: Binding affinity to rat GABAA receptor agonist binding site at 10 uM by radioligand binding assay; how it was run: as §3
Rattus norvegicus [39] = organism: Rattus norvegicus; test: Binding affinity to rat GABAA receptor TBOB binding site at 10 uM by radioligand binding assay; how it was run: as §3
[40] = biological target: Estrogen receptor beta (Homo sapiens) (UniProt Q92731); test: Binding affinity to human ERbeta at 10 uM by radioligand binding assay; how it was run: as §2
[41] = biological target: Corticotropin-releasing factor receptor 1 (Homo sapiens) (UniProt P34998); test: Binding affinity to human CRF1 receptor at 10 uM by radioligand binding assay; how it was run: as §2
[42] = biological target: D(1A) dopamine receptor (Homo sapiens) (UniProt P21728); test: Binding affinity to human dopamine D1 receptor at 10 uM by radioligand binding assay; how it was run: as §2
[43] = biological target: Gastrin/cholecystokinin type B receptor (Homo sapiens) (UniProt P32239); test: Binding affinity to human CCK2 receptor at 10 uM by radioligand binding assay; how it was run: as §2
[44] = biological target: Cannabinoid receptor 1 (Homo sapiens) (UniProt P21554); test: Binding affinity to human CB1 receptor at 10 uM by radioligand binding assay; how it was run: as §2
[45] = biological target: Cholecystokinin receptor type A (Homo sapiens) (UniProt P32238); test: Binding affinity to human CCK1 receptor at 10 uM by radioligand binding assay; how it was run: as §2
Rattus norvegicus [46] = organism: Rattus norvegicus; test: Binding affinity to rat N-type calcium channel at 10 uM by radioligand binding assay; how it was run: as §3
Rattus norvegicus [47] = organism: Rattus norvegicus; test: Binding affinity to rat L-type calcium channel dihydropyridine binding site at 10 uM by radioligand binding assay; how it was run: as §3
[48] = biological target: Bombesin receptor subtype-3 (Homo sapiens) (UniProt P32247); test: Binding affinity to human bombesin BB3 receptor at 10 uM by radioligand binding assay; how it was run: as §2
[49] = biological target: Type-2 angiotensin II receptor (Homo sapiens) (UniProt P50052); test: Binding affinity to human angiotensin AT2 receptor at 10 uM by radioligand binding assay; how it was run: as §2
[50] = biological target: Type-1 angiotensin II receptor (Homo sapiens) (UniProt P30556); test: Binding affinity to human angiotensin AT1 receptor at 10 uM by radioligand binding assay; how it was run: as §2
[51] = biological target: Beta-2 adrenergic receptor (Homo sapiens) (UniProt P07550); test: Binding affinity to human adrenergic beta2 receptor at 10 uM by radioligand binding assay; how it was run: as §2
[52] = biological target: Alpha-2A adrenergic receptor (Homo sapiens) (UniProt P08913); test: Binding affinity to human adrenergic alpha2A receptor at 10 uM by radioligand binding assay; how it was run: as §2
[53] = biological target: Beta-1 adrenergic receptor (Homo sapiens) (UniProt P08588); test: Binding affinity to human adrenergic beta1 receptor at 10 uM by radioligand binding assay; how it was run: as §2
[54] = biological target: Adenosine receptor A2a (Homo sapiens) (UniProt P29274); test: Binding affinity to human adenosine A2A receptor at 10 uM by radioligand binding assay; how it was run: as §2
[55] = biological target: Adenosine receptor A1 (Homo sapiens) (UniProt P30542); test: Binding affinity to human adenosine A1 receptor at 10 uM by radioligand binding assay; how it was run: as §2
[56] = biological target: Phosphodiesterase 4 (Homo sapiens) (UniProt P27815+Q08499+Q07343+Q08493); test: Inhibition of human phosphodiesterase PDE4 at 10 uM; assay type: protein assay

Sequence of Translocator protein (Homo sapiens, UniProt P30536) (P30536 whole entry): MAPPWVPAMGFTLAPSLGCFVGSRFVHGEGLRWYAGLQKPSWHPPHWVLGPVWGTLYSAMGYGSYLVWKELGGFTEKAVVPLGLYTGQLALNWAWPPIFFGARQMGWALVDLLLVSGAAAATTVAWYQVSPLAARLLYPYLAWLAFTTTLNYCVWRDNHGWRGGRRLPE
Sequence of Cannabinoid receptor 1 (Homo sapiens) (P21554 whole entry): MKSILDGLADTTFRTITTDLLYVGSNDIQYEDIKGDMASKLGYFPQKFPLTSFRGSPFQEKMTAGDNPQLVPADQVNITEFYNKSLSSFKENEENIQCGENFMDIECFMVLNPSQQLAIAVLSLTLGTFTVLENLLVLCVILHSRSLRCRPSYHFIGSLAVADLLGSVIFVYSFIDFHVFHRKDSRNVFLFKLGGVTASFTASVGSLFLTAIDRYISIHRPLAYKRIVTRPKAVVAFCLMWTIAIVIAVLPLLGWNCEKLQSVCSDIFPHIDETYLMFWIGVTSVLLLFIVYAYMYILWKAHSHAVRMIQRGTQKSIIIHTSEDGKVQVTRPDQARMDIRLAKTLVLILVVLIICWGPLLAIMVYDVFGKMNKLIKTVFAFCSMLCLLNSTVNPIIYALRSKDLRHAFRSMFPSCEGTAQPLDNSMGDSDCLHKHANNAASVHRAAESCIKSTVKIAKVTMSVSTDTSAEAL
Sequence of 5-hydroxytryptamine receptor 4 (Cavia porcellus) (O70528 whole entry): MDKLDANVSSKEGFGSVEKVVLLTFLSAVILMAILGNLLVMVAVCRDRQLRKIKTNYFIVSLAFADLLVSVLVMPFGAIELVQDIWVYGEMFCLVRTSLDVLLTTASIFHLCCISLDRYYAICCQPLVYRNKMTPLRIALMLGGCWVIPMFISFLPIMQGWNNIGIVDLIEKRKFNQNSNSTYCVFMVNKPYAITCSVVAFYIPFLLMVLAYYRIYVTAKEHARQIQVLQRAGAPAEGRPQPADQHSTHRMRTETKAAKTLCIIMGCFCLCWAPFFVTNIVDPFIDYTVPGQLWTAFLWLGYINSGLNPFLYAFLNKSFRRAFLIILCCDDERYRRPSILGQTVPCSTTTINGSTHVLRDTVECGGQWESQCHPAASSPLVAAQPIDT
Sequence of Somatostatin receptor type 2 (Homo sapiens) (P30874 whole entry): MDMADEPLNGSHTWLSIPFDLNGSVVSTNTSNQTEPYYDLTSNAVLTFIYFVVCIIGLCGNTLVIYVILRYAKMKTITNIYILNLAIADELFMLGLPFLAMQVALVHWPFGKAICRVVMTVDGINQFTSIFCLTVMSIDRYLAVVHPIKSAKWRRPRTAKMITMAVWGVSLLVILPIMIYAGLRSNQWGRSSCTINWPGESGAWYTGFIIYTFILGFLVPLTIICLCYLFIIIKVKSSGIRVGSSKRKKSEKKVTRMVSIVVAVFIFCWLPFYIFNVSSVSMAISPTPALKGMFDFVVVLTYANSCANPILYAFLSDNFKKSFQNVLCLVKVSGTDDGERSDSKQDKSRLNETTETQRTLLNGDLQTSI
Sequence of Nociceptin receptor (Homo sapiens) (P41146 whole entry): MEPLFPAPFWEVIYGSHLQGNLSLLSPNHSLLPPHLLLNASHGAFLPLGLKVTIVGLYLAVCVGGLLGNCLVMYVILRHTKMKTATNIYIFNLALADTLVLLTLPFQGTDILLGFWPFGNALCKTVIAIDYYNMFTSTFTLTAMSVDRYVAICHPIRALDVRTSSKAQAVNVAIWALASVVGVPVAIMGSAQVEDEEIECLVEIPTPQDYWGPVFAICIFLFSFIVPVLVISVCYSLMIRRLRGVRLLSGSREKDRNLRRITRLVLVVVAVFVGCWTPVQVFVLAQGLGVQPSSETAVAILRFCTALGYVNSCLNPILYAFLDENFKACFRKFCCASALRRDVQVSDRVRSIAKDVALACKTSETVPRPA
Sequence of Neuropeptide Y receptor type 2 (Homo sapiens) (P49146 whole entry): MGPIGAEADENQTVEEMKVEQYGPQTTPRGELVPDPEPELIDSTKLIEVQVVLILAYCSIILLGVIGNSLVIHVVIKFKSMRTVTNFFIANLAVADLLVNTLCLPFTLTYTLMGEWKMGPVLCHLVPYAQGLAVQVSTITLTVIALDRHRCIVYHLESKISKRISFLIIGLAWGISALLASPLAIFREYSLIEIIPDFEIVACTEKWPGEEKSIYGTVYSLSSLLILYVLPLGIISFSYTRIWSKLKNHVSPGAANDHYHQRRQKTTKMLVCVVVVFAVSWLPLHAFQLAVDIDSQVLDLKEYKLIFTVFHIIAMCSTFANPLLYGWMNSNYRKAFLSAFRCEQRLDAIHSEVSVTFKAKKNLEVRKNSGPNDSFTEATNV
Sequence of D(1A) dopamine receptor (Homo sapiens) (P21728 whole entry): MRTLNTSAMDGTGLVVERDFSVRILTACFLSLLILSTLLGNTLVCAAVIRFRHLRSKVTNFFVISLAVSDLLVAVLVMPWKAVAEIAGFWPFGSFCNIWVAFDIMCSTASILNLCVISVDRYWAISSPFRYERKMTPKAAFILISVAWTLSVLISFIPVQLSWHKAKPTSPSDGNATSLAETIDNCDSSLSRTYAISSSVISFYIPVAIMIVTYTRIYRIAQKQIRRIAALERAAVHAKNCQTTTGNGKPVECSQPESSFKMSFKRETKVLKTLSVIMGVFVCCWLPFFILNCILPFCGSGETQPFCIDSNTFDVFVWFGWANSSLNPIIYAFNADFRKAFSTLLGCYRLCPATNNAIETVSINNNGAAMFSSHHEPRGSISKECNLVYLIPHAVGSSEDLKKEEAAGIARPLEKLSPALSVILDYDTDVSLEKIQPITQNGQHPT
Sequence of Gastrin/cholecystokinin type B receptor (Homo sapiens) (P32239 whole entry): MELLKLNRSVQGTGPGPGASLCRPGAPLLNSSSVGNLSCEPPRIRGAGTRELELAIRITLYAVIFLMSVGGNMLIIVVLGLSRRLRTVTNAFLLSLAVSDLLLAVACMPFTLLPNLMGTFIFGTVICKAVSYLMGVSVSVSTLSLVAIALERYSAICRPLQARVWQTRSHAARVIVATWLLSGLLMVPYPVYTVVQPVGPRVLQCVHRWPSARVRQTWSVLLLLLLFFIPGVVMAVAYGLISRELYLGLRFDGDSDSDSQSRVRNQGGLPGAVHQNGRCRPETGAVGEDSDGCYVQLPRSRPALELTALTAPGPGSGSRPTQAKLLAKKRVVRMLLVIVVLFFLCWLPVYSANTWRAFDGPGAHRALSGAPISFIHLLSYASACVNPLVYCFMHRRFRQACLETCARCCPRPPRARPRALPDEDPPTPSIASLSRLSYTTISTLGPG
Sequence of Muscarinic acetylcholine receptor M3 (Homo sapiens) (P20309 whole entry, looked up): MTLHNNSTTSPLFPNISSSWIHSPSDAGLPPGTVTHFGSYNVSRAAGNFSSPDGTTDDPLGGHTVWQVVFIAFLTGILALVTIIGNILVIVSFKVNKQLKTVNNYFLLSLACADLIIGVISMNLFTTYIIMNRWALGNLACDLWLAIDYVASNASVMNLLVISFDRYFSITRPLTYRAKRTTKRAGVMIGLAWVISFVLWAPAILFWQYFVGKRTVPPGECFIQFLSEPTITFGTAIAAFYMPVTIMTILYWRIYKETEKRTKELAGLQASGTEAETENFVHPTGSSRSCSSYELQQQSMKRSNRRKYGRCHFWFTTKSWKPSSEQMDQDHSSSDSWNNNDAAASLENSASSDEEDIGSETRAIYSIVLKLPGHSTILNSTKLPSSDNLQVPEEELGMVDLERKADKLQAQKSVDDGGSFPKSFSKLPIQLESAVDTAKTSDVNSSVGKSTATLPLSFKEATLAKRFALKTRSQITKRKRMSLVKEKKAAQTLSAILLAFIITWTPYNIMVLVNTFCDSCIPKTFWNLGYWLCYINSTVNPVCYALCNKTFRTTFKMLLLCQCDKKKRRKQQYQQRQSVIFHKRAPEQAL
Sequence of Mu-type opioid receptor (Homo sapiens) (P35372 whole entry): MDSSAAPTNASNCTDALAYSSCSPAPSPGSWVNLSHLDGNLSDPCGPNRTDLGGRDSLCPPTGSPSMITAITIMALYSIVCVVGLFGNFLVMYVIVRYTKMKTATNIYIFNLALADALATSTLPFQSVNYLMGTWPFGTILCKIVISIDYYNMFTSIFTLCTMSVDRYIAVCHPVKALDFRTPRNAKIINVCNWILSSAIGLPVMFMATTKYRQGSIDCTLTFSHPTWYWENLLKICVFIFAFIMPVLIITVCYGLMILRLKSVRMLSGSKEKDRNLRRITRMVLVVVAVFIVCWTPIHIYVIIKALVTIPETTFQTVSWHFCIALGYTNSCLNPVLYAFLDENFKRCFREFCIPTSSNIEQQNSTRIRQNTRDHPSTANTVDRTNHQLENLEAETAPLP
Sequence of Glucocorticoid receptor (Homo sapiens) (P04150 whole entry): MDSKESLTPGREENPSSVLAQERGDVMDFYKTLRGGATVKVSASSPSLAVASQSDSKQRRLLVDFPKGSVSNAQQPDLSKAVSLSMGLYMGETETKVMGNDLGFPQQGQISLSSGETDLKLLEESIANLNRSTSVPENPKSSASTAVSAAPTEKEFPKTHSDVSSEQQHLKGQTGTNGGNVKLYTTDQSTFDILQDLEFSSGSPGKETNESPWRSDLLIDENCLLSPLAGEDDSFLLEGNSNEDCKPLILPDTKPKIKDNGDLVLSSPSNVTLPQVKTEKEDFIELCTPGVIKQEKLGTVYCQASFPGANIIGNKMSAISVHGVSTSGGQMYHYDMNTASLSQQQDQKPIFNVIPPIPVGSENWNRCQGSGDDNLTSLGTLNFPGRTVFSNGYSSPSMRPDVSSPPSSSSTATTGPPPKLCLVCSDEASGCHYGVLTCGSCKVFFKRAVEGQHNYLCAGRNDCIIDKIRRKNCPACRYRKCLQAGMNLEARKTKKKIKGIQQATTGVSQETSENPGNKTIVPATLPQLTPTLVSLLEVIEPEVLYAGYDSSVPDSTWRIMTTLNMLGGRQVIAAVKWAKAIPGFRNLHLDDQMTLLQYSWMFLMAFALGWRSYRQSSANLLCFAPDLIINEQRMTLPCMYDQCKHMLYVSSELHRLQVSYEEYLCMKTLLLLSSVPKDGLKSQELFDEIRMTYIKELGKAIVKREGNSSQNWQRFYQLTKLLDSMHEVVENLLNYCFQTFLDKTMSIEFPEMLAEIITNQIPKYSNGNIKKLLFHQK

## CN(C(=O)Cn1c(=O)oc2ccc(-c3ccc(OC(F)(F)F)cc3)cc21)c1cccnc1.Cl
Mus musculus
  Activity: Toxic
[1]
  solubility: 23 µg/mL
[2]
  Kp: 1.3

## CN(C(=O)Cn1c(=O)oc2ccc(-c3cccnc3)cc21)c1ccc(C(F)(F)F)cc1 [listing 1 of 2 here]
[3]
  solubility: 420 µg/mL (≈ 983 µM)
[4]
  IC50: > 10000 nM
[5]
  solubility: 1 µg/mL (≈ 2.34 µM)
[6]
  remaining at 0.5 h, 1 µM: 38%
Translocator protein [7]
  Ki: 8.6 nM
[8]
  remaining at 0.5 h, 1 µM: 84%
Translocator protein [9]
  Ki: 8 nM
[10]
  inhibition (INH): Not Active

## CN(C(=O)Cn1c(=O)oc2ccc(-c3cccnc3)cc21)c1ccc(C(F)(F)F)cc1 [listing 2 of 2 here]
Rattus norvegicus [11]
  Activity: Active
Rattus norvegicus [12]
  inhibition: 0%
[13]
  inhibition: inactive
[14]
  inhibition: inactive
[15]
  inhibition: inactive
[16]
  inhibition: inactive
[17]
  inhibition: inactive
[18]
  inhibition: inactive
[19]
  inhibition: inactive
[20]
  inhibition: inactive
[21]
  inhibition: inactive
[22]
  inhibition: inactive
[23]
  inhibition: inactive
Mesocricetus auratus
  inhibition: inactive
[24]
  inhibition: inactive
[25]
  inhibition: inactive
Homo sapiens
  inhibition: inactive
[26]
  inhibition: inactive
[27]
  inhibition: inactive
[28]
  inhibition: inactive
[29]
  inhibition: inactive
[30]
  inhibition: inactive
[31]
  inhibition: inactive
Rattus norvegicus [32]
  inhibition: inactive
Rattus norvegicus [33]
  inhibition: inactive
Rattus norvegicus [34]
  inhibition: inactive
[35]
  inhibition: inactive
[36]
  inhibition: inactive
Rattus norvegicus [37]
  inhibition: inactive
Rattus norvegicus [38]
  inhibition: inactive
Rattus norvegicus [39]
  inhibition: inactive
[40]
  inhibition: inactive
[41]
  inhibition: inactive
[42]
  inhibition: inactive
[43]
  inhibition: inactive
[44]
  inhibition: inactive
[45]
  inhibition: inactive
Rattus norvegicus [46]
  inhibition: inactive
Rattus norvegicus [47]
  inhibition: inactive
[48]
  inhibition: inactive
[49]
  inhibition: inactive
[50]
  inhibition: inactive
[51]
  inhibition: inactive
[52]
  inhibition: inactive
[53]
  inhibition: inactive
[54]
  inhibition: inactive
[55]
  inhibition: inactive
[56]
  inhibition: inactive
